In ChEMBL document CHEMBL2034843, “3α-Hydroxymasticadienonic acid as an antiproliferative agent that impairs mitochondrial functions” (J Nat Prod, 2012):
Active and inactive are the calls of the source. The calls are words filed in the database; no cut-off is given here.

How the values were obtained:
Rattus norvegicus [1] = organism: Rattus norvegicus; assay: Induction of mitochondrial dysfunction in rat liver mitochondria assessed as increase in colloid-osmotic swelling at 10 uM by spectrophotometric analysis in presence of 50 uM Ca2+ and N-ethylmaleimide; assay type: functional
How it was run: (§1)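 Swelling read as the 540 nm absorbance decrease in succinate-energized rat liver mitochondria (1 mg protein/mL, 20 °C, pH 7.4 sucrose/HEPES medium) with 50 μM Ca2+. Added agents where indicated: 1 μM CsA, 5 μM bongkrekic acid, 1 mM ADP, 2 μM ruthenium red, 10 μM NEM, 1 mM DTE. At least five repeats.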

Rattus norvegicus [2] = organism: Rattus norvegicus; assay: Hepatoprotective activity in rat liver mitochondria assessed as inhibition of Ca2+-induced mitochondrial swelling at 100 uM by spectrophotometric analysis; assay type: functional
How it was run: (§2)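 Absorbance change at 540 nm of rat liver mitochondrial suspensions (1 mg protein/mL, 20 °C, succinate/rotenone energized, 250 mM sucrose, 10 mM HEPES pH 7.4, 1 mM phosphate); a fall in absorbance taken as swelling. Ca2+ at 50, 70 or 90 μM as specified, or omitted. Runs repeated at least four times.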

Rattus norvegicus [3] = organism: Rattus norvegicus; assay: Induction of mitochondrial dysfunction in Ca2+-stimulated rat liver mitochondria assessed as decrease in mitochondrial redox level at 10 uM after 15 mins by absorption spectrophotometric analysis in presence of N-ethylmaleimide; assay type: functional
How it was run: (§3)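 Mitochondrial protein thiol oxidation assayed per Santos et al. after 15 min incubation of rat liver mitochondria (1 mg protein/mL, 20 °C, succinate/rotenone standard medium). Results as % reduced thiols, mean ± SD, four independent experiments.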

Rattus norvegicus [4] = organism: Rattus norvegicus; assay: Induction of mitochondrial dysfunction in rat liver mitochondria assessed as initial uptake of Ca2+ per mg protein at 100 uM measured immediately by spectrophotometric analysis; assay type: functional
How it was run: (§4)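 Ca2+ movements in rat liver mitochondria (1 mg protein/mL, 20 °C, succinate/rotenone medium) exposed to 70 μM Ca2+; Ca2+ in mitochondrial pellets measured by atomic absorption spectroscopy, uptake expressed per mg protein.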

Rattus norvegicus [5] = organism: Rattus norvegicus; assay: Induction of mitochondrial dysfunction in rat liver mitochondria assessed as increase in colloid-osmotic swelling at 10 uM by spectrophotometric analysis in presence of 50 uM Ca2+; assay type: functional; how it was run: as §2
Rattus norvegicus [6] = organism: Rattus norvegicus; assay: Hepatoprotective activity in rat liver assessed as inhibition of colloid-osmotic mitochondrial swelling at 100 uM by spectrophotometric analysis in presence of 90 uM Ca2+; assay type: functional; details: Mitochondria; how it was run: as §2
Rattus norvegicus [7] = organism: Rattus norvegicus; assay: Induction of mitochondrial bioenergetics dysfunction in ADP-stimulated rat liver mitochondria assessed as decrease in oxygen consumption at 10 to 50 uM by using clark electrode; assay type: functional
How it was run: (§5)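 Isolated rat liver mitochondria (1 mg protein/mL), 20 °C, sucrose/HEPES pH 7.4 medium with 5 mM succinate plus 1.25 μM rotenone and 1 mM phosphate. O2 uptake followed with a Clark electrode; 300 μM ADP added to start state 3. RCI = V3/V4 (state 3 over state 4 rate). Five experiments.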

Rattus norvegicus [8] = organism: Rattus norvegicus; assay: Induction of mitochondrial dysfunction in rat liver mitochondria assessed as decrease in mitochondrial pyridine nucleotide redox level at 10 uM after 15 mins by fluorometric analysis in presence of Ca2+
Rattus norvegicus [9] = organism: Rattus norvegicus; assay: Hepatoprotective activity in rat liver assessed as inhibition of colloid-osmotic mitochondrial swelling at 100 uM by spectrophotometric analysis in presence of 90 uM Ca2+; details: Mitochondria
Rattus norvegicus [10] = organism: Rattus norvegicus; assay: Hepatoprotective activity in rat liver mitochondria assessed as change in mitochondrial pyridine nucleotide redox level at 100 uM after 15 mins by fluorometric analysis in presence of Ca2+
Rattus norvegicus [11] = organism: Rattus norvegicus; assay: Induction of mitochondrial dysfunction in rat liver mitochondria assessed as increase in colloid-osmotic swelling at 10 uM by spectrophotometric analysis in presence of 50 uM Ca2+ and dithiothreitol; assay type: functional; how it was run: as §1
Rattus norvegicus [12] = organism: Rattus norvegicus; assay: Induction of mitochondrial dysfunction in Ca2+-stimulated rat liver mitochondria assessed as decrease in mitochondrial redox level at 10 uM after 15 mins by absorption spectrophotometric analysis in presence of cyclosporin A; assay type: functional; how it was run: as §3
Rattus norvegicus [13] = organism: Rattus norvegicus; assay: Hepatoprotective activity in rat liver assessed as increase in mitochondrial membrane potential at 100 uM by spectrophotometric analysis in presence of 50 uM Ca2+; assay type: functional; details: Mitochondria
How it was run: (§6)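 Membrane potential (ΔΨ) derived from TPP+ distribution across the inner membrane, measured with a TPP+-selective electrode. Ca2+ 50 μM where indicated; cyclosporin A 1 μM where indicated.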

Rattus norvegicus [14] = organism: Rattus norvegicus; assay: Induction of mitochondrial bioenergetics dysfunction in rat liver mitochondria assessed as decrease in respiratory control index at 50 uM by using clark electrode; assay type: functional; how it was run: as §5
Rattus norvegicus [15] = organism: Rattus norvegicus; assay: Induction of mitochondrial dysfunction in rat liver mitochondria assessed as cytochrome c release at 100 uM after 15 mins by Western blot analysis; assay type: functional
How it was run: (§7)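 Mitochondria (1 mg protein/mL) held 15 min at 20 °C in standard succinate/rotenone medium with or without Ca2+, then centrifuged 13000g, 10 min, 4 °C. Supernatants concentrated, resolved by SDS-PAGE (15% for cyt c, 10% for AIF) and immunoblotted with mouse anti-cyt c or rabbit anti-AIF.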

Rattus norvegicus [16] = organism: Rattus norvegicus; assay: Induction of mitochondrial dysfunction in rat liver mitochondria assessed as rapid accumulation of Ca2+ at 10 uM by spectrophotometric analysis; assay type: functional
How it was run: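 Rat liver mitochondria, isolated by differential centrifugation in sucrose/HEPES/EGTA buffer, were incubated at 1 mg protein/mL and 20 °C. Ca2+ content of mitochondrial pellets was measured by atomic absorption spectroscopy.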

Rattus norvegicus [17] = organism: Rattus norvegicus; assay: Induction of mitochondrial dysfunction in rat liver mitochondria assessed as decrease in mitochondrial redox level at 100 uM after 15 mins by absorption spectrophotometric analysis in presence of 50 uM Ca2+; assay type: functional; set-up: scale not given: the % may be the effect or the level left; how it was run: as §3
Rattus norvegicus [18] = organism: Rattus norvegicus; assay: Induction of mitochondrial dysfunction in rat liver mitochondria assessed as change in membrane potential by spectrophotometric analysis; assay type: functional
Rattus norvegicus [19] = organism: Rattus norvegicus; assay: Induction of mitochondrial dysfunction in rat liver mitochondria assessed as apoptosis inducing factor release at 10 uM after 15 mins by Western blot analysis; assay type: functional; how it was run: as §7
Rattus norvegicus [20] = organism: Rattus norvegicus; assay: Induction of mitochondrial dysfunction in rat liver mitochondria assessed as blockage of Ca2+ release at 100 uM by spectrophotometric analysis; assay type: functional; details: in the assay text read “Ca2+ accumulation” for “Ca2+ release”; how it was run: as §4
Rattus norvegicus [21] = organism: Rattus norvegicus; assay: Induction of mitochondrial dysfunction in rat liver mitochondria assessed as decrease in membrane potential at 1 uM by spectrophotometric analysis in presence of 50 uM Ca2+; assay type: functional; details: in the assay text read “TPP+-selective electrode” for “spectrophotometric analysis”, TDE = time-dependent effect; how it was run: as §6
Rattus norvegicus [22] = organism: Rattus norvegicus; assay: Induction of mitochondrial dysfunction in rat liver mitochondria assessed as increase in colloid-osmotic swelling at 10 uM by spectrophotometric analysis in presence of 50 uM Ca2+ and Ca2+ transport inhibitor ruthedium red; assay type: functional; how it was run: as §1
Rattus norvegicus [23] = organism: Rattus norvegicus; assay: Induction of mitochondrial dysfunction in rat liver mitochondria assessed as apoptosis inducing factor release at 100 uM after 15 mins by Western blot analysis in presence of Ca2+; assay type: functional; how it was run: as §7
Rattus norvegicus [24] = organism: Rattus norvegicus; assay: Induction of mitochondrial dysfunction in rat liver mitochondria assessed as cytochrome c release at 10 uM after 15 mins by Western blot analysis in presence of Ca2+; assay type: functional; how it was run: as §7
Rattus norvegicus [25] = organism: Rattus norvegicus; assay: Induction of mitochondrial dysfunction in rat liver mitochondria assessed as decrease in membrane potential at 100 uM by spectrophotometric analysis in presence of 1 uM MPT inhibitor cyclosporin A; assay type: functional; how it was run: as §6
Rattus norvegicus [26] = organism: Rattus norvegicus; assay: Induction of mitochondrial dysfunction in rat liver mitochondria assessed as cytochrome c release at 100 uM after 15 mins by Western blot analysis in presence of Ca2+; assay type: functional; how it was run: as §7

C/C(=C/CC[C@H](C)[C@@H]1CC[C@]2(C)C3=CC[C@H]4C(C)(C)[C@H](O)CC[C@]4(C)[C@H]3CC[C@@]12C)C(=O)O
Activity (Rattus norvegicus [1]): inactive | inhibition (Rattus norvegicus [2]): Active | Activity (Rattus norvegicus [3]): inactive | Activity (Rattus norvegicus [4]): 20 nmol | Activity (Rattus norvegicus [5]): Active | inhibition (Rattus norvegicus [6]): Active | Activity (Rattus norvegicus [7]): Active | Activity (Rattus norvegicus [8]): Active | inhibition (Rattus norvegicus [9]): Active | Activity (Rattus norvegicus [10]): Active | Activity (Rattus norvegicus [11]): inactive | Activity (Rattus norvegicus [12]): inactive | Activity (Rattus norvegicus [13]): Active | Activity (Rattus norvegicus [14]): Active | Activity (Rattus norvegicus [15]): inactive | Activity (Rattus norvegicus [16]): Active | Activity (Rattus norvegicus [17]): 25% | Activity (Rattus norvegicus [18]): Dose-dependent effect | Activity (Rattus norvegicus [19]): inactive | Activity (Rattus norvegicus [20]): Active | Activity (Rattus norvegicus [21]): tde | Activity (Rattus norvegicus [22]): inactive | Activity (Rattus norvegicus [23]): inactive | Activity (Rattus norvegicus [24]): Active | Activity (Rattus norvegicus [25]): Active | Activity (Rattus norvegicus [26]): inactive
